Reference: publication PMC6434473 (Cell Transplantation, 2018)
“Also recorded” adds a separate entry of the source.

Key:
HSCs = conditions: clinical studies; cited from earlier work
[1] = tested on: CXCR4-dependent HIV-1 strains; conditions: cited from earlier work
C3H/HeJ mice = test: Mobilization of hematopoietic progenitor cells to the blood; assay type: in vivo, mouse; conditions: subcutaneous, 1 h; for mobilization of BFU-E from the bone marrow to the blood / mobilization of CFU-GEMM from the bone marrow to the blood / mobilization of CFU-GM from the bone marrow to the blood: 7-day culture in MethoCult GF M3434; for mobilization of HPCs from the bone marrow to the peripheral blood: vs vehicle control (P < 0.01), monovalent peptide 37.5 and 150 mg/kg, bivalent peptide 57.5 and 230 mg/kg, mean of at least three independent experiments
How it was run: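 C3H/HeJ mice received vehicle or peptide subcutaneously. After 1 h, peripheral blood was drawn into heparin-treated tubes and red cells were lysed with ammonium chloride. Cells were grown in MethoCult GF M3434 for 7 days in humidified 5% CO2. CFU-GM, BFU-E and CFU-GEMM colonies were counted.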

CXCR7 [2] = test: SDF-1α-induced phosphorylation of Akt and Erk in CXCR7-transfected CHO cells; assay type: cell-based, human; conditions: Western blotting; for effect on SDF-1α-induced Akt phosphorylation: peptides with SDF-1α
How it was run: (§1)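 CHO cells were stably transfected with pcDNA3-hCXCR4 or pcDNA3-hCXCR7, selected in G418 (1.2 mg/mL) and single-cell cloned; the CXCR4 line was also FACS-sorted. After SDF-1α exposure, cells were lysed 30 min on ice (Tris/NaCl/EGTA/deoxycholate/Triton/SDS, pH 7.2, plus phosphatase/protease inhibitors). Blots: BCA-matched protein, 8% SDS-PAGE, nitrocellulose, primary antibodies overnight at 4°C, HRP secondary 1 h at room temperature, chemiluminescent detection.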

human CXCR4 = test: SDF-1α-induced phosphorylation of Akt and Erk in CXCR4-transfected CHO cells; assay type: cell-based; conditions: SDF-1α 12.5 nM
How it was run: as §1

CXCR4 = conditions: HEK293 cells that stably expressed CXCR4; cited from earlier work
wild-type CHO cells = test: SDF-1α-induced phosphorylation of Akt in wild-type CHO cells; assay type: cell-based, Chinese hamster; conditions: SDF-1α 12.5 nM, Western blotting
How it was run: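 Untransfected CHO cells were treated with SDF-1α (12.5 nM), then lysed 30 min on ice in pH 7.2 Tris/NaCl/EGTA/deoxycholate/Triton/SDS buffer with phosphatase/protease inhibitors. Lysates were cleared at 17,000 g, 15 min, 4°C. BCA-matched protein ran on 8% SDS-PAGE onto nitrocellulose, blocked with milk or BSA in TBST. Probing: primary overnight at 4°C, HRP secondary 1 h at room temperature, chemiluminescence.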

CXCR7 [3] = conditions: cited from earlier work
[4] = SDF-1α 12.5 nM, 5, 15, 30, 45, 60 minutes

Compound	anti-HIV entry activity [1]	mobilization of BFU-E from the bone marrow to the blood (C3H/HeJ mice)	mobilization of CFU-GEMM from the bone marrow to the blood (C3H/HeJ mice)	mobilization of CFU-GM from the bone marrow to the blood (C3H/HeJ mice)	mobilization of HPCs from the bone marrow to the peripheral blood (C3H/HeJ mice)	effect on SDF-1α-induced Akt phosphorylation (CXCR7 [2])	also measured
c1cc(CN2CCCNCCNCCCNCC2)ccc1CN1CCCNCCNCCCNCC1 [AMD3100]							mobilization of HSCs to the peripheral blood (HSCs): rapid mobilization of HSCs to the peripheral blood
LGASWHRPDK [DV3]	anti-HIV entry activity						
LGASWHRPDKCCLGYQKRPLP [DV1]	anti-HIV entry activity	strongly induced rapid mobilization	strongly induced rapid mobilization	strongly induced rapid mobilization	strong mobilization of HPCs	slight effect; also recorded: little or no effect	effect on SDF-1α-induced Akt phosphorylation (CXCR7 [2]; listed as DV-1): little inhibitory effects
LGASWHRPDKCCLGYQKRPLPK [HC4319]		strongly induced rapid mobilization	strongly induced rapid mobilization	strongly induced rapid mobilization	strong mobilization of HPCs	little inhibitory effects; also recorded: little or no effect	inhibitory effect on phosphorylation of Akt compared with DV1 (human CXCR4; 30 μM, bivalent vs monovalent): more potent inhibitory effect; inhibitory effect on phosphorylation of Erk compared with DV1 (human CXCR4; 30 μM, bivalent vs monovalent): more potent inhibitory effect; CXCR4 binding potency compared with the monomeric counterparts DV1 and DV3 (CXCR4): much more potent
LGASWHRPDKCCLGYQKRPLPQVL LSSWYPTSQLCSKPGVIFLTKRGRQ VCADKSKDWVKKLMQQLPVTAR [vMIP-II]							inhibition of HIV-1 entry ([1]; vMIP-II binding to CXCR4 or CCR5): inhibitory effect on HIV-1 entry
SDF-1α: specific ligand of CXCR4							induction of Akt phosphorylation (wild-type CHO cells): no changes in Akt phosphorylation; affinity for CXCR7 compared with CXCR4 (CXCR7 [3]): higher; induction of phosphorylation of Akt (human CXCR4; Western blotting): induced the phosphorylation of Akt and Erk significantly; induction of phosphorylation of Erk (human CXCR4; Western blotting): induced the phosphorylation of Akt and Erk significantly; induction of Akt phosphorylation (CXCR7 [2]; [4]): only Akt phosphorylation was observed consistently from 5 to 60 minutes; also recorded: only weak phosphorylation of Akt; induction of Erk phosphorylation (CXCR7 [2]; [4]): no phosphorylation changes were observed for Erk
